Assay outcomes from PubChem.
Apaf1 inhib – inhibitors of human Apaf-1 apoptosome; reconstituted apoptosome caspase-3 activity, DEVD-Rh110 fluorescence; inhibition, % at 20 µM; 330,000 compounds, 0.71% hits; active means inhibition of at least 40% at 20 µM;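 further: plate controls were DMSO wells for no effect and DEVD-CHO caspase inhibitor wells for full effect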
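Medium: Hepes buffer, pH 7.5 / System: biochemical Apaf-1 apoptosome reconstitution / Measured by: Rh110 fluorescence, excitation 480 nm, emission 540 nm / Times: compound with Apaf-1, dATP, procaspase-3 30 min, then 50 min reaction, room temperature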
TDP2 inh – TDP2 (human) inhibition, absorbance primary screen | AID 720702 | 370,000 compounds, 0.34% hits | inhibition, % at 12.8 µM | O95551 | recombinant TDP2, T5PNP hydrolysis, p-nitrophenol absorbance 415 nm;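 active means inhibition above the mean of all tested compounds plus 3 SD, set per campaign, cut at about 25% in these data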;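 further: 0% = DMSO with enzyme and 100% = buffer with substrate but no TDP2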
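System: recombinant human TDP2 / Amount: 120 nM TDP2 per well / Also added: 5 mM T5PNP chromogenic substrate / Doses: 12.8 µM single point, 1% DMSO / Incubation: 2 h at 37 °C / Detection: p-Nitrophenol epi absorbance / Evaluation: % inhibition relative to enzyme-containing and enzyme-free wells / Repeats: singlicate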
GSTO1 inh – blocks human GSTO1 in RBBP9 counter-screen; recombinant GSTO1, activity-based probe fluorescence polarization; 300,000 compounds, 1.1% hits; inhibition, % at 5.96 µM; AID 1974;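 active means inhibition above the campaign mean inhibition plus 3 SD, cut at about 35% in these data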;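 further: 0% = GSTO1-1 with DMSO and 100% = wells lacking GSTO1-1 enzyme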
Target sequence (P78417 whole entry, looked up): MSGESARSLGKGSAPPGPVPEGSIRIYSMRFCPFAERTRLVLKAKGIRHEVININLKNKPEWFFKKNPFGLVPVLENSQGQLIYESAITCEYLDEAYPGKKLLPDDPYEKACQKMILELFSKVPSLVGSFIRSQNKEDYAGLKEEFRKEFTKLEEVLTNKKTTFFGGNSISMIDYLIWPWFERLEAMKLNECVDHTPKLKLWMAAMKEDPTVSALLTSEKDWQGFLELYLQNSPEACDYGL
PAD4 inh – PAD4 (human) enzyme inhibition; Q9UM07; recombinant PAD4, RCA probe fluorescence polarization; inhibition, % at 6.36 µM; 330,000 compounds, 0.41% hits; AID 485272;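 active means percent inhibition above a cutoff equal to the mean of all tested compounds plus 3 SD, cut at about 15% in these data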;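 further: 0% = PAD4 with RCA probe and DMSO and 100% = probe without PAD4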
JMJD2C inh – inhibitors of human GASC-1 (JMJD2C) demethylase; Q9H3R0; GST-JMJD2C(1-420) H3K9me3 demethylation, DELFIA europium; inhibition, % at 2.35 µM; 330,000 compounds, 0.069% hits;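 active means more than half of a compound's replicate wells show inhibition beyond 50%, single wells judged on their own value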;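 further: signal counts dimethyl H3K9 product captured on neutravidin plate; 0% = median of DMSO wells and 100% = 0.3 times that DMSO median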
UBC9 SUMO inh – inhibitors of human SUMOylation (UBC9). P63279. HTRF SUMOylation assay, SAE1/SAE2 + UBC9, in vitro. inhibition, % at 35 µM. 290,000 compounds, 0.36% hits. AID 2006; in the data active means inhibition above about 50%, passing the limit was not always enough
Target sequence (P63279 whole entry, looked up): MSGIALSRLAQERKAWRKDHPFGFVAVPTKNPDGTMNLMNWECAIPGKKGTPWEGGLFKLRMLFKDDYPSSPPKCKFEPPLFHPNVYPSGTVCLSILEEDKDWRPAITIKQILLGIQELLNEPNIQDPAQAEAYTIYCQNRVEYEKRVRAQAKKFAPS
Starred values were filed as active, the others as inactive; ? = inconclusive; / = no result given. Sampled rows, rich in hits. Any-hit rate of the full collection: about 1.6%.

SMILES	Apaf1 inhib	TDP2 inh	GSTO1 inh	PAD4 inh	JMJD2C inh	UBC9 SUMO inh
CN1CCN(c2ccccc2NC(=O)c2ccc(-c3ccc(Cl)c(Cl)c3)o2)CC1	46*	8	0	1	5	0
CCn1c2ccccc2c2cc(NC(=O)COC(=O)c3ccc(NC(=O)CC#N)cc3)ccc21	23	-5	36*	-13	-7	/
CC(C)(CC(=O)O)CC(=O)NCc1c(Cl)cccc1Sc1ccc(Cl)cc1	-7	1	37*	-5	1	0
Fc1ccccc1-c1n[nH]c(=S)n1N=Cc1ccc(OCc2ccccc2)cc1	/	-2	/	/	/	/
Cc1cc(N2CCN(C)CC2)ccc1NC(=O)c1ccc(-c2ccc(Cl)cc2)o1	42*	4	11	-4	?	/
CCN(CC)CCOC(=O)c1ccc(NC(=O)CCCN2C(=O)/C(=C\c3cccs3)SC2=S)cc1	60*	4	8	-6	10	-25
O=C(Nc1ccccc1)Nc1ccno1	-7	4	-12	5	-3	57*
CCOc1ccc(-c2cc(C(=O)NCCCn3ccnc3)c3ccccc3n2)cc1	-6	4	1	-3	-6	35
COc1ccc(-c2nc3ccncc3[nH]2)cc1OC	-5	7	17	1	8	65*
O=C(Nc1cccc(C(F)(F)F)c1)C12CC3CC(CC(C3)C1)C2	-9	7	-4	-4	0	8
CC(C)c1ccc(S(=O)(=O)/N=C2/C=C(Sc3ncn[nH]3)C(=O)c3ccccc32)cc1	/	/	85*	38*	7	90*
O=C(CCC1N=C2c3ccccc3N=C(SCc3ccc(Cl)cc3)N2C1=O)NCc1ccco1 (stereo not drawn)	41*	-7	1	5	-20	17
CC(C)C[C@@H]1COc2cccc(F)c2S(=O)(=O)N1C	/	-7	/	/	/	/
O=C(NNC(=O)c1ccccc1F)c1cccc(-n2cccc2)c1	14	0	36*	-1	5	/
Oc1c(Cl)cc(Cl)cc1Sc1cc(Cl)cc(Cl)c1O	19	/	57*	-3	?	92*
COc1ccc2[nH]c3c(C)c4ccncc4c(C)c3c2c1	76*	12	12	0	-8	18
COc1cccc(N=Nc2c(N)[nH]n3c(=O)cc(-c4ccccc4)nc23)c1	37	7	1	-5	-2	-29
CCCCNC(=O)C(C1CCCCC1)N(CCN(C)C)C(=O)CCCN1C(=O)NC(c2ccc(-c3ccccc3)cc2)C(C(=O)OCc2ccccc2)=C1C (stereo not drawn)	64*	/	/	4	/	/
C[C@H]1[C@@H](NC(=O)c2ccc(Cl)cc2)CC[C@@]23CCCN2C(=O)CCC[C@@H]13	/	-2	/	/	/	/
COc1ccccc1N1CCN(/N=C/c2ccc(O)c(O)c2)CC1	8	-8	51*	-10	-16	5
O=C(Nc1ccccc1C(F)(F)F)OCCN1C(=O)CCC12CCC(c1ccccc1)CC2 (stereo not drawn)	/	4	/	/	/	/
CCOC(=O)c1c2c(n(C)c1COC)C(=O)C(=O)c1ccc(Br)cc1-2	97*	/	56*	1	-8	/
c1ccc(Cn2c(SCC3CCC3)nnc2-c2cccnc2)cc1	/	4	/	/	/	/
O=C(NC1CCCCN(Cc2cccc(C(F)(F)F)c2)C1=O)c1ccc(F)c(F)c1 (stereo not drawn)	/	0	/	/	/	/
O=C(N/N=C/c1cc(Cl)cc(Cl)c1O)c1ccncc1	1	-14	-5	1	-6	58*
CCOc1cccc2cc(-c3nnc(NCc4ccco4)s3)c(=O)oc12	7	4	-2	-3	-21	61*
CCNC(=S)NNC(=O)CSc1nnc(-c2ccccc2)n1-c1ccc(Cl)cc1	/	3	/	/	/	/
CCc1ccc(-c2ccc(SCC(=O)Nc3nnc(C)s3)nn2)cc1	-13	9	36*	0	-9	25
COC(=O)[C@]12C[C@H](CC(=O)NCc3ccc(OC)c(OC)c3)C(=O)N(Cc3ccc(Cl)cc3Cl)C1=C[C@H](C(C)(C)C)O[C@@H]2C	/	-2	/	/	/	/
COc1ccc(Cn2cc(CN3[C@H](CC(C)C)COc4cc(Br)ccc4S3(=O)=O)nn2)cc1	/	-10	/	/	/	/
